Active and inactive are the calls of the source. No cut-off for these calls is given here.
Columns and labels:
Histone deacetylase 1 = Histone deacetylase 1 (Homo sapiens, UniProt Q13547); assay: Inhibition of recombinant full length HDAC1 (unknown origin) using Ac-peptide-AMC as substrate preincubated for 15 mins followed by substrate addition and measured after 1 hr by fluorescence assay
[1] = target: Polyamine deacetylase HDAC10 (Homo sapiens, UniProt Q969S8); assay: Inhibition of recombinant full length N-terminal FLAG-tagged human HDAC10 expressed in baculovirus infected sf9 cells using Ac-peptide-AMC as substrate preincubated for 15 mins followed by substrate addition and measured after 1 hr by fluorescence assay
Chain of Polyamine deacetylase HDAC10 (Q969S8 whole entry): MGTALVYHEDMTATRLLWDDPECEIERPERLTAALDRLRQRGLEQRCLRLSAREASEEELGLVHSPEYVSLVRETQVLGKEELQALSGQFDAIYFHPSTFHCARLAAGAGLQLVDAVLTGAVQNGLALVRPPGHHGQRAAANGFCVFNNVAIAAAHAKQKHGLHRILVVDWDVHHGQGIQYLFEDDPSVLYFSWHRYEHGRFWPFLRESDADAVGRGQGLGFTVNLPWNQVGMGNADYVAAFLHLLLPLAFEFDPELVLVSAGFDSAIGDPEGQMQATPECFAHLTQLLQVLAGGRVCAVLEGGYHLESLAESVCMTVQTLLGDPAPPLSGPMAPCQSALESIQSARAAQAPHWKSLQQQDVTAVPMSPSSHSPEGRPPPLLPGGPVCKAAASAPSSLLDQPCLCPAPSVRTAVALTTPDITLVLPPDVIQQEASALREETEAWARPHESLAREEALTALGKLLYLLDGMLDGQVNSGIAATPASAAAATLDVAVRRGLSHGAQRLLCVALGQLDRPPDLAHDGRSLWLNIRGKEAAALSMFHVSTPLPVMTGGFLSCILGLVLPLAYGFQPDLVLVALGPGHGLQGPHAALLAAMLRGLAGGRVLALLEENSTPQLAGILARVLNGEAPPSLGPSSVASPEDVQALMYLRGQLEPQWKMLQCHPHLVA

[2] = target: Serine/threonine-protein kinase mTOR (Homo sapiens, UniProt P42345); assay: Inhibition of recombinant N-terminal FLAG-tagged human mTOR (1362 to end residues) using ULight-4E-BP1 (Thr37/46) peptide as substrate after 1 hr by fluorescence assay
How it was run: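 mTOR enzyme, ATP, compound and ULight-4E-BP1 (Thr37/46) peptide in kinase buffer were incubated 1 h at room temperature. EDTA quench plus Eu-anti-phospho-4E-BP1 antibody was added and equilibrated 1 h. TR-FRET was read at excitation 320 or 340 nm and emission 665 nm. Curves were fitted, and values are means of at least two experiments.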

[3] = target: PI3-kinase p110-alpha/p85-alpha (Homo sapiens) (UniProt P27986+P42336); assay: Inhibition of recombinant human full length N-terminal His-tagged/untagged p110alpha/p85alpha expressed in baculovirus expression system at 100 nM using PIP2 as substrate after 1 hr by Kinase-Glo reagent-based assay relative to control
How it was run: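 PI3Kα (p110α/p85α) incubated with PIP2 substrate and ATP in kinase buffer for 1 h at room temperature. Kinase-Glo reagent was then added for 15 min before luminescence read-out. Inhibition rate at 100 or 1000 nM is the mean of at least two experiments.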

MV4-11 [4] = assay: Cell cycle arrest in human MV4-11 cells assessed as accumulation at G0/G1 phase at 1.25 nM after 24 hrs by propidium iodide/RNase staining-based FACS analysis (reference value: 44.79%); assay type: functional
MV4-11 [5] = assay: Cell cycle arrest in human MV4-11 cells assessed as accumulation at G2/M phase at 2.5 nM after 24 hrs by propidium iodide/RNase staining-based FACS analysis (reference value: 18.79%); assay type: functional
MV4-11 [6] = assay: Cell cycle arrest in human MV4-11 cells assessed as accumulation at G0/G1 phase at 5 nM after 24 hrs by propidium iodide/RNase staining-based FACS analysis (reference value: 44.79%); assay type: functional
MV4-11 [7] = assay: Cell cycle arrest in human MV4-11 cells assessed as accumulation at G0/G1 phase at 10 nM after 24 hrs by propidium iodide/RNase staining-based FACS analysis (reference value: 44.79%); assay type: functional
MV4-11 [8] = assay: Cell cycle arrest in human MV4-11 cells assessed as accumulation at S phase at 10 nM after 24 hrs by propidium iodide/RNase staining-based FACS analysis (reference value: 36.42%); assay type: functional
MM1.S [9] = assay: Cell cycle arrest in human MM1S cells assessed as accumulation at G2/M phase at 10 nM after 24 hrs by propidium iodide/RNase staining-based FACS analysis (reference value: 26.29%); assay type: functional
MV4-11 [10] = assay: Induction of apoptosis in human MV4-11 cells assessed as early apoptotic cells at 10 nM after 48 hrs by Annexin V-FITC/propidium iodide staining-based flow cytometric analysis (reference value: 10.7%); assay type: functional
MV4-11 [11] = assay: Induction of apoptosis in human MV4-11 cells assessed as late apoptotic cells at 40 nM after 48 hrs by Annexin V-FITC/propidium iodide staining-based flow cytometric analysis (reference value: 5.03%); assay type: functional
MV4-11 [12] = assay: Induction of apoptosis in human MV4-11 cells assessed as viable cells at 160 nM after 48 hrs by Annexin V-FITC/propidium iodide staining-based flow cytometric analysis (reference value: 84.1%); assay type: functional; details: MV4-11, 48 h, read-out: Activity
MM1.S [13] = assay: Induction of apoptosis in human MM1S cells assessed as early apoptotic cells at 10 nM after 48 hrs by Annexin V-FITC/propidium iodide staining-based flow cytometric analysis (reference value: 0.38%); assay type: functional
MM1.S [14] = assay: Induction of apoptosis in human MM1S cells assessed as necrotic cells at 10 nM after 48 hrs by Annexin V-FITC/propidium iodide staining-based flow cytometric analysis (reference value: 0.32%); assay type: functional
MM1.S [15] = assay: Induction of apoptosis in human MM1S cells assessed as early apoptotic cells at 20 nM after 48 hrs by Annexin V-FITC/propidium iodide staining-based flow cytometric analysis (reference value: 0.38%); assay type: functional
MM1.S [16] = assay: Induction of apoptosis in human MM1S cells assessed as early apoptotic cells at 160 nM after 48 hrs by Annexin V-FITC/propidium iodide staining-based flow cytometric analysis (reference value: 0.38%); assay type: functional
MM1.S [17] = assay: Induction of apoptosis in human MM1S cells assessed as viable cells at 160 nM after 48 hrs by Annexin V-FITC/propidium iodide staining-based flow cytometric analysis (reference value: 98.9%); assay type: functional; details: read-out: Activity
MM1.S [18] = assay: Induction of apoptosis in human MM1S cells assessed as viable cells at 320 nM after 48 hrs by Annexin V-FITC/propidium iodide staining-based flow cytometric analysis (reference value: 98.9%); assay type: functional; details: read-out: Activity
MM1.S [19] = assay: Antitumor activity against human MM1S cells xenografted in NOD/SCID mouse assessed as tumor growth inhibition at 20 mg/kg, iv administered every 2 days for 5 days and measured every 2 days post last dose by caliper method relative to control; assay type: functional; details: read-out: TGI
How it was run: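 MM1S xenografts were made with 10^7 cells in 100 μL serum-free RPMI 1640, injected s.c. into the right flank of female NOD/SCID mice aged 5-6 weeks. Mice were randomized at 100-200 mm3, 6 per group. Dosing was i.v. every 2 days in saline with 2.5% DMSO and 10% cyclodextrin at pH 9. Tumours were measured by caliper every 2 days (volume = length × width² × 0.5) and weighed at the end.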

[20] = Toxicity against NOD/SCID mouse xenografted with human MV4-11 cells assessed as effect on body weight at 10 mg/kg, iv administered every 2 days for 6 days; assay type: organism-based; details: in vivo
How it was run: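 MV4-11 cells (10^7 in 100 μL serum-free IMDM) were injected s.c. into the right flank of female NOD/SCID mice aged 5-6 weeks. Groups of 6 were randomised at 100-200 mm3. Dosing was i.v. every 2 days in physiological saline containing 2.5% DMSO and 10% cyclodextrin, pH 9. Tumours were measured by caliper every 2 days. Survivors were counted.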

[21] = target: FKBP12A/mTOR (Homo sapiens) (UniProt P62942+P42345); assay: Inhibition of human recombinant MTOR/FKBP12 expressed in mammalian expression system assessed as residual activity at 1 uM
Chain of FKBP12A/mTOR (Homo sapiens) (P62942 2-108 limits assumed, other chains not shown): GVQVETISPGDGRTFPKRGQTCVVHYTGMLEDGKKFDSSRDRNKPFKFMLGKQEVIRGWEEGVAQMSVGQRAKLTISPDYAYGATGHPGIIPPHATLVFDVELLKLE
How it was run: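 Radiometric kinase panel (99 kinases) run at 1 μM inhibitor in duplicate with [γ-33P]ATP, kinase-specific buffer and substrate at room temperature. The reaction was started with Mg/ATP and stopped with 0.5% phosphoric acid, then spotted on P30 filtermat, washed and scintillation counted. Results are expressed as % remaining activity versus DMSO control.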

Chain of Histone deacetylase 1 (Q13547 whole entry): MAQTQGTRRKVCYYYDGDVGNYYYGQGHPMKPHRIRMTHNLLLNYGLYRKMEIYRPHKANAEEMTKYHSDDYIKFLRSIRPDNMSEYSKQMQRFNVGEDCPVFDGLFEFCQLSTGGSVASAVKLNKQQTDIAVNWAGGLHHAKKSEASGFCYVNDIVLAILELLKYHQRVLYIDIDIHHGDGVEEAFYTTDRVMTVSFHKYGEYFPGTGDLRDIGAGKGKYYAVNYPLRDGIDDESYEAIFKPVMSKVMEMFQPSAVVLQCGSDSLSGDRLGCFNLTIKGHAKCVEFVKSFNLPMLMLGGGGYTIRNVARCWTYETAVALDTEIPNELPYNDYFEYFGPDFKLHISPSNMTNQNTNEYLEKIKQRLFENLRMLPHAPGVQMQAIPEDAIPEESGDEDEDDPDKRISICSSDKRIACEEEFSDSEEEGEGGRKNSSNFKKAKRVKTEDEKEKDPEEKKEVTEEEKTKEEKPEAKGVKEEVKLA

C[C@@H]1CN(C(=O)Nc2ccc(-c3nc(N4CCOCC4)c4cnn(CCCCCCC(=O)NO)c4n3)cc2)CCO1
IC50 (Histone deacetylase 1): 0.19 nM | IC50 [1]: 0.58 nM | IC50 [2]: 1.2 nM | inhibition [3]: 28.3% | Activity (MV4-11 [4]): 46.85% | Activity (MV4-11 [5]): 18.2% | Activity (MV4-11 [6]): 64.69% | Activity (MV4-11 [7]): 65.4% | Activity (MV4-11 [8]): 23.42% | Activity (MM1.S [9]): 20.43% | Activity (MV4-11 [10]): 14.8% | Activity (MV4-11 [11]): 57.6% | viability at 0.16 µM (MV4-11 [12]): 2.29% | Activity (MM1.S [13]): 3.09% | Activity (MM1.S [14]): 0.31% | Activity (MM1.S [15]): 1.61% | Activity (MM1.S [16]): 19.6% | viability at 0.16 µM (MM1.S [17]): 13.8% | viability at 0.32 µM (MM1.S [18]): 3.68% | inhibition in vivo at 20 mg/kg (MM1.S [19]): 72.5% | Activity [20]: Non-Toxic | inhibition [21]: Active

Source: ChEMBL document CHEMBL4411315, “Discovery of Novel Dual Histone Deacetylase and Mammalian Target of Rapamycin Target Inhibitors as a Promising Strategy for Cancer Therapy” (J Med Chem, 2019)
